From ChEMBL document CHEMBL5303300, “EUbOPEN Chemogenomics Library - Multiplex” (2023)
Several values for one entry are separate records, joined by “and”; a condition that tells them apart may be missing. Equal values may be shown once.

System: Fibroblast
Test: Multiplex assay against human fibroblast
Type: toxicity, cell-based
Details: number of replicates 2
Procedure, shortened: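 Hoechst33342, BioTracker Green Microtubule Cytoskeleton Dye, MitoTracker Red and Annexin V Alexa Fluor 680 were added to live cells at seeding, and imaging on a CQ1 microscope at 37°C and 5% CO2 followed compound addition. Gating by CellPathfinder machine learning separated cells into Hoechst high-intensity objects or normal cells, then normal cells into healthy, pyknosed or fragmented nuclei, then pyknosed cells into mitotic or apoptotic. Per cents of healthy-nucleus cells are reported for the tubulin, mitochondrial-mass and membrane-permeability phenotypes.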

[1] = 12 h, 1 µM, compound concentration 1 uM
[2] = 12 h, 10 µM, compound concentration 10 uM
[3] = 24 h, 1 µM, compound concentration 1 uM
[4] = 24 h, 10 µM, compound concentration 10 uM
[5] = 48 h, 1 µM, compound concentration 1 uM
[6] = 48 h, 10 µM, compound concentration 10 uM

For `CCn1c(-c2nonc2N)nc2cncc(C(=O)N3CC[C@H](N)C3)c21.Cl`, which “Population Apoptotic (%)” value [1] is on record?
Its value is 33% and 45%.

What about the “Population Fragmented Nuclei (%)” value [1] of the same molecule?
Its value is 6% and 11%.

And the “Population Healthy Nuclei (%)” value [1]?
The value was 73% and 74%.

And the “Population Hoechst High Intensity Objects (%)” value [1]?
The value was 0%.

What about the “Population Membrane Permeable-Phenotype (%)” value [1] of the same molecule?
Its value is 6% and 1%.

And the “Population Mitochondria Different-Phenotype (%)” value [1]?
Its value is 0% and 1%.

And the “Population Mitotic Cells (%)” value [1]?
The value was 66% and 54%.

What about the “Population Normal (%)” value [1] of the same molecule?
The value was 100%.

And the “Population Pyknosed Nuclei (%)” value [1]?
The value was 19% and 13%.

And the “Population Tubulin-Different-Phenotype (%)” value [1]?
Its value is 2% and 4%.

What about the “Total Cell Count” value [1] of the same molecule?
Its value is 202 and 240.

And the “Population Apoptotic (%)” value [2]?
Its value is 9% and 19%.

What about the “Population Fragmented Nuclei (%)” value [2] of the same molecule?
Its value is 6% and 12%.

What about the “Population Healthy Nuclei (%)” value [2] of the same molecule?
Its value is 65% and 67%.

And the “Population Hoechst High Intensity Objects (%)” value [2]?
Its value is 0%.

What about the “Population Membrane Permeable-Phenotype (%)” value [2] of the same molecule?
The value was 3% and 1%.

And the “Population Mitochondria Different-Phenotype (%)” value [2]?
Its value is 1% and 2%.

And the “Population Mitotic Cells (%)” value [2]?
The value was 90% and 80%.

And the “Population Normal (%)” value [2]?
The value was 99% and 100%.

What about the “Population Pyknosed Nuclei (%)” value [2] of the same molecule?
The value was 28% and 20%.

And the “Population Tubulin-Different-Phenotype (%)” value [2]?
Its value is 11% and 6%.

What about the “Total Cell Count” value [2] of the same molecule?
The value was 196 and 295.

What about the “Population Apoptotic (%)” value [3] of the same molecule?
Its value is 50% and 69%.

And the “Population Fragmented Nuclei (%)” value [3]?
The value was 4% and 10%.

And the “Population Healthy Nuclei (%)” value [3]?
Its value is 83% and 78%.

What about the “Population Hoechst High Intensity Objects (%)” value [3] of the same molecule?
The value was 0%.

What about the “Population Membrane Permeable-Phenotype (%)” value [3] of the same molecule?
The value was 4% and 2%.

And the “Population Mitochondria Different-Phenotype (%)” value [3]?
Its value is 0%.

What about the “Population Mitotic Cells (%)” value [3] of the same molecule?
The value was 50% and 30%.

And the “Population Normal (%)” value [3]?
Its value is 100%.

What about the “Population Pyknosed Nuclei (%)” value [3] of the same molecule?
The value was 11%.

And the “Population Tubulin-Different-Phenotype (%)” value [3]?
The value was 2% and 5%.

What about the “Total Cell Count” value [3] of the same molecule?
The value was 191 and 224.

What about the “Population Apoptotic (%)” value [4] of the same molecule?
Its value is 23%.

And the “Population Fragmented Nuclei (%)” value [4]?
Its value is 8% and 10%.

What about the “Population Healthy Nuclei (%)” value [4] of the same molecule?
The value was 76% and 77%.

And the “Population Hoechst High Intensity Objects (%)” value [4]?
The value was 0%.

And the “Population Membrane Permeable-Phenotype (%)” value [4]?
The value was 2% and 0%.

What about the “Population Mitochondria Different-Phenotype (%)” value [4] of the same molecule?
The value was 4% and 2%.

And the “Population Mitotic Cells (%)” value [4]?
Its value is 76%.

And the “Population Normal (%)” value [4]?
The value was 100%.

And the “Population Pyknosed Nuclei (%)” value [4]?
The value was 15% and 11%.

What about the “Population Tubulin-Different-Phenotype (%)” value [4] of the same molecule?
The value was 10% and 3%.

And the “Total Cell Count” value [4]?
The value was 196 and 266.

And the “Population Apoptotic (%)” value [5]?
The value was 86% and 66%.

And the “Population Fragmented Nuclei (%)” value [5]?
Its value is 6% and 10%.

What about the “Population Healthy Nuclei (%)” value [5] of the same molecule?
Its value is 85%.

And the “Population Hoechst High Intensity Objects (%)” value [5]?
The value was 0%.

And the “Population Membrane Permeable-Phenotype (%)” value [5]?
Its value is 3% and 2%.

What about the “Population Mitochondria Different-Phenotype (%)” value [5] of the same molecule?
The value was 0%.

What about the “Population Mitotic Cells (%)” value [5] of the same molecule?
Its value is 13% and 33%.

What about the “Population Normal (%)” value [5] of the same molecule?
The value was 100%.

What about the “Population Pyknosed Nuclei (%)” value [5] of the same molecule?
Its value is 7% and 4%.

And the “Population Tubulin-Different-Phenotype (%)” value [5]?
Its value is 1% and 3%.

And the “Total Cell Count” value [5]?
Its value is 196 and 220.

And the “Population Apoptotic (%)” value [6]?
Its value is 57% and 69%.

And the “Population Fragmented Nuclei (%)” value [6]?
Its value is 11% and 9%.

And the “Population Healthy Nuclei (%)” value [6]?
Its value is 72% and 80%.

What about the “Population Hoechst High Intensity Objects (%)” value [6] of the same molecule?
The value was 0%.

What about the “Population Membrane Permeable-Phenotype (%)” value [6] of the same molecule?
Its value is 2% and 1%.

And the “Population Mitochondria Different-Phenotype (%)” value [6]?
Its value is 0%.

What about the “Population Mitotic Cells (%)” value [6] of the same molecule?
The value was 42% and 30%.

And the “Population Normal (%)” value [6]?
The value was 100% and 99%.

And the “Population Pyknosed Nuclei (%)” value [6]?
Its value is 15% and 9%.

What about the “Population Tubulin-Different-Phenotype (%)” value [6] of the same molecule?
Its value is 2% and 3%.

What about the “Total Cell Count” value [6] of the same molecule?
The value was 184 and 264.

With `N=C(N)NCCC[C@H](NC(=O)COCC(c1ccccc1)c1ccccc1)C(=O)O.O=C(O)C(F)(F)F` as the molecule, how does the “Population Apoptotic (%)” value [1] read?
Its value is 42% and 45%.

What about the “Population Fragmented Nuclei (%)” value [1] of the same molecule?
The value was 6% and 9%.

What about the “Population Healthy Nuclei (%)” value [1] of the same molecule?
The value was 71% and 75%.

What about the “Population Hoechst High Intensity Objects (%)” value [1] of the same molecule?
The value was 0%.

What about the “Population Membrane Permeable-Phenotype (%)” value [1] of the same molecule?
The value was 5% and 3%.

And the “Population Mitochondria Different-Phenotype (%)” value [1]?
The value was 0% and 4%.

And the “Population Mitotic Cells (%)” value [1]?
The value was 57% and 54%.

What about the “Population Normal (%)” value [1] of the same molecule?
The value was 100%.

What about the “Population Pyknosed Nuclei (%)” value [1] of the same molecule?
The value was 22% and 14%.

And the “Population Tubulin-Different-Phenotype (%)” value [1]?
Its value is 17% and 12%.

And the “Total Cell Count” value [1]?
The value was 172 and 221.

What about the “Population Apoptotic (%)” value [2] of the same molecule?
The value was 38% and 55%.

What about the “Population Fragmented Nuclei (%)” value [2] of the same molecule?
Its value is 9% and 10%.

And the “Population Healthy Nuclei (%)” value [2]?
Its value is 79% and 71%.

And the “Population Hoechst High Intensity Objects (%)” value [2]?
Its value is 0%.

What about the “Population Membrane Permeable-Phenotype (%)” value [2] of the same molecule?
The value was 8% and 4%.

And the “Population Mitochondria Different-Phenotype (%)” value [2]?
Its value is 0%.

And the “Population Mitotic Cells (%)” value [2]?
Its value is 61% and 44%.

What about the “Population Normal (%)” value [2] of the same molecule?
The value was 100%.

What about the “Population Pyknosed Nuclei (%)” value [2] of the same molecule?
Its value is 11% and 18%.

What about the “Population Tubulin-Different-Phenotype (%)” value [2] of the same molecule?
Its value is 17% and 7%.

What about the “Total Cell Count” value [2] of the same molecule?
The value was 161 and 156.

What about the “Population Apoptotic (%)” value [3] of the same molecule?
Its value is 63% and 48%.

And the “Population Fragmented Nuclei (%)” value [3]?
Its value is 11% and 14%.

What about the “Population Healthy Nuclei (%)” value [3] of the same molecule?
Its value is 64% and 67%.

What about the “Population Hoechst High Intensity Objects (%)” value [3] of the same molecule?
The value was 0%.

What about the “Population Membrane Permeable-Phenotype (%)” value [3] of the same molecule?
The value was 2% and 4%.

And the “Population Mitochondria Different-Phenotype (%)” value [3]?
The value was 0% and 3%.

What about the “Population Mitotic Cells (%)” value [3] of the same molecule?
Its value is 36% and 51%.

And the “Population Normal (%)” value [3]?
Its value is 100%.

What about the “Population Pyknosed Nuclei (%)” value [3] of the same molecule?
Its value is 23% and 18%.

What about the “Population Tubulin-Different-Phenotype (%)” value [3] of the same molecule?
Its value is 11% and 9%.

And the “Total Cell Count” value [3]?
Its value is 171 and 247.

What about the “Population Apoptotic (%)” value [4] of the same molecule?
Its value is 40% and 57%.

And the “Population Fragmented Nuclei (%)” value [4]?
Its value is 14% and 16%.

What about the “Population Healthy Nuclei (%)” value [4] of the same molecule?
Its value is 71% and 70%.

What about the “Population Hoechst High Intensity Objects (%)” value [4] of the same molecule?
Its value is 0%.

What about the “Population Membrane Permeable-Phenotype (%)” value [4] of the same molecule?
The value was 7%.

And the “Population Mitochondria Different-Phenotype (%)” value [4]?
Its value is 1% and 0%.

What about the “Population Mitotic Cells (%)” value [4] of the same molecule?
The value was 59% and 42%.

And the “Population Normal (%)” value [4]?
The value was 100%.

And the “Population Pyknosed Nuclei (%)” value [4]?
The value was 13%.

What about the “Population Tubulin-Different-Phenotype (%)” value [4] of the same molecule?
The value was 16% and 11%.

And the “Total Cell Count” value [4]?
The value was 158 and 160.

And the “Population Apoptotic (%)” value [5]?
The value was 69% and 74%.

And the “Population Fragmented Nuclei (%)” value [5]?
Its value is 15% and 18%.

And the “Population Healthy Nuclei (%)” value [5]?
The value was 65% and 68%.

What about the “Population Hoechst High Intensity Objects (%)” value [5] of the same molecule?
Its value is 0%.

And the “Population Membrane Permeable-Phenotype (%)” value [5]?
Its value is 7% and 4%.

And the “Population Mitochondria Different-Phenotype (%)” value [5]?
The value was 0%.

And the “Population Mitotic Cells (%)” value [5]?
Its value is 30% and 25%.

And the “Population Normal (%)” value [5]?
The value was 100%.

And the “Population Pyknosed Nuclei (%)” value [5]?
Its value is 19% and 12%.

What about the “Population Tubulin-Different-Phenotype (%)” value [5] of the same molecule?
The value was 12% and 5%.

And the “Total Cell Count” value [5]?
Its value is 172 and 253.

And the “Population Apoptotic (%)” value [6]?
Its value is 61% and 94%.

What about the “Population Fragmented Nuclei (%)” value [6] of the same molecule?
Its value is 17% and 18%.

And the “Population Healthy Nuclei (%)” value [6]?
The value was 70% and 71%.

And the “Population Hoechst High Intensity Objects (%)” value [6]?
The value was 0%.

And the “Population Membrane Permeable-Phenotype (%)” value [6]?
The value was 4% and 6%.

And the “Population Mitochondria Different-Phenotype (%)” value [6]?
The value was 0%.

And the “Population Normal (%)” value [6]?
Its value is 100%.

What about the “Population Pyknosed Nuclei (%)” value [6] of the same molecule?
The value was 11% and 10%.

What about the “Population Tubulin-Different-Phenotype (%)” value [6] of the same molecule?
Its value is 8%.

What about the “Total Cell Count” value [6] of the same molecule?
Its value is 151 and 170.
